This is a sample that favours compounds with a hit; in the whole collection about 3% have one here.
UBC13 polyUb: human UBC13 polyubiquitination inhibition. hit rate 0.47% among 330,000. UBC13 polyubiquitin chain formation, TR-FRET. AID 485273. inhibition, % at 20 µM; in the data active means inhibition above about 45%, passing the limit was not always enough
Target sequence (P61088 whole entry, looked up): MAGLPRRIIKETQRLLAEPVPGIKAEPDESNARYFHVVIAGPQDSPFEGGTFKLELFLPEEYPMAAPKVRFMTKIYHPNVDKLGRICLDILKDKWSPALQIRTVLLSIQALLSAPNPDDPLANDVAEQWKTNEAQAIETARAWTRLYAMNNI
MEKK3 PB1 HTS: raises or lowers MEK5 binding to the human MEKK3 PB1 domain. bead-based flow cytometry, Alexa488-MEK5 binding to MEKK3; actives lie on both sides; 0 = blocked by unlabeled MEK5, 100 = vehicle. hit rate 1.4% among 290,000. binding response (% of control), % at 10 µM. Q99759;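 active means binding response more than 3 SD above or below the average of its plate-row segment, actives on both sides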;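 further: Alexa488 bead fluorescence after subtracting the streptavidin-only scavenger bead signal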
MEKK2 mut-MEK5: signal of MEK5 binding to mutant human MEKK2 PB1 domain; hit rate 0.35% among 290,000; AID 1530; percent response, % at 10 µM; bead flow cytometry, Alexa488-MEK5 binding to MEKK2 mutant; in the data active means percent response above about 24%, passing the limit was not always enough
Apaf-1 inh: human Apaf-1 inhibition | reconstituted apoptosome caspase-3 activity, DEVD-Rh110 fluorescence | inhibition, % at 20 µM | O14727 | hit rate 0.71% among 330,000; active means inhibition of at least 40% at 20 µM;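 further: plate controls were DMSO wells for no effect and DEVD-CHO caspase inhibitor wells for full effect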
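Material: reconstituted apoptosome with Apaf-1, cytochrome c, caspase-9, procaspase-3, dATP; medium: pH 7.5 Hepes buffer with CHAPS, BSA, DTT; also added: cytochrome c and DEVD-Rh110 substrate; timing: 30 min plus 50 min, RT; signal: Rh110 fluorescence intensity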
MEKK2wt PB1 HTS: raises or lowers MEK5 binding to wildtype human MEKK2 PB1 domain. Q9Y2U5. bead flow cytometry, Alexa488-MEK5 binding to MEKK2 WT; actives lie on both sides. binding response (% of control), % at 10 µM. hit rate 1.1% among 290,000; in the data active means binding response below about 67% or above about 130%
UCH37 DUB inh: inhibitors of human deubiquitinating enzyme UCH37. Q9Y5K5. purified proteasome/UCH37, Ub-AMC cleavage fluorescence. inhibition, % (test concentration not listed). hit rate 0.33% among 330,000. AID 588478;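 active means mean inhibition over replicate wells above about 20%, limit read from the data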;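 further: 0% = compound-free wells with enzyme and 100% = wells lacking proteasome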
Target sequence (Q9Y5K5 whole entry, looked up): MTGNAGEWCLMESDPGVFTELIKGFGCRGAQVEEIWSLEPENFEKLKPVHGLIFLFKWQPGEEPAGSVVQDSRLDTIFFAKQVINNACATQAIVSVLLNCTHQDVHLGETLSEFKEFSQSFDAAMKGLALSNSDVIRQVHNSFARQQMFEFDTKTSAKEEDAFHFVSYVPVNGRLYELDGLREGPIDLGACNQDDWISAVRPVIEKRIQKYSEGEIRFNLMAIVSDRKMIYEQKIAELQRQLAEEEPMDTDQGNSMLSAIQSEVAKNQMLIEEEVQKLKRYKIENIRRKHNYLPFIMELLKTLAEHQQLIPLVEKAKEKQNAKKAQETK
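assay system = human UCH37 enzyme supplied as purified proteasome complex | amount = proteasome at 0.15 nM in the dispensed enzyme solution | schedule = 30 min compound-proteasome preincubation then 25 min substrate reaction, room temperature | measured by = fluorescence, ex 355 nm, em 460 nm | benchmarks = no-proteasome wells (full inhibition) and compound-free wells (no inhibition)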
MEKK2wt confirm: raises or lowers MEK5 binding to wildtype human MEKK2, retest | binding response (% of control), % at 10 µM | hit rate 2.4% among 5,900 | bead flow cytometry, Alexa488-MEK5 binding to MEKK2 WT; actives lie on both sides | shares compounds with MEKK3 PB1 HTS; in the data active means binding response below about 16% or above about 210%; inactive means in between
MEKK2mut confirm: signal of MEK5 binding to mutant human MEKK2, retest | hit rate 2% among 5,900 | percent response, % at 10 µM | shares compounds with MEKK3 PB1 HTS | bead flow cytometry, Alexa488-MEK5 binding to MEKK2 mutant; in the data active means percent response mostly above about 71%, no sharp cut-off; inactive means mostly below about 38%;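 further: higher means compound restores mutant binding toward wildtype level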
MEKK3 confirm: confirmation of inhibitors of MEK5 binding to human MEKK3. binding response (% of control), % at 10 µM. hit rate 1.8% among 5,900. shares compounds with MEKK3 PB1 HTS. bead flow cytometry, Alexa488-MEK5 binding to MEKK3; hits give low values;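 active means binding response below 72% of control, or above a set upper limit, though filed actives all read lower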;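 further: 100% = DMSO only wells and 0% = binding blocked by excess unlabeled MEK5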
* marks the source's active call; other numbers are inactive results; nt = no result shown; ! = not active in a repeat; [ ] = remark or other dose.

SMILES	UBC13 polyUb	MEKK3 PB1 HTS	MEKK2 mut-MEK5	Apaf-1 inh	MEKK2wt PB1 HTS	UCH37 DUB inh	MEKK2wt confirm	MEKK2mut confirm	MEKK3 confirm
Cc1nc2ccc(-c3ccccc3)cc2o1	2.9	96.0	-3.0	0.7	99.0	3.5	nt	nt	nt
Cc1ccc(-n2[nH]c(C)c(C=NCc3ccncc3)c2=O)cc1	9.7	130.0*	26.0	-14.8	125.0	10.3	98.0	1.0	102.0
COc1ccc(-c2csc(COC(=O)C(C)(C)C)n2)cc1	-1.2	95.0	-2.0	7.2	99.0	4.3	nt	nt	nt
Cc1c(CCOC(=O)C23CC4CC(CC(C)(C4)C2)C3)sc[n+]1Cc1ccccc1	27.4	94.0	0.0	22.7	113.0	3.7	nt	nt	nt
O=C(C1=C[C@@H](c2coc3ccccc3c2=O)C[C@@H](OCc2ccc(CO)cc2)O1)N1CCOCC1	-0.6	82.0*[inhibitor]	1.0	14.1	101.0	1.1	97.0	-3.0	98.0
CCCCCCOc1ccc(NC(=O)CC2C(=O)N(CC)C(=S)N2Cc2ccco2)cc1 (stereo not given)	-8.1	110.0	3.0	14.6	141.0*	3.8	111.0	3.0	107.0
N#Cc1c(-c2ccco2)ccn(Cc2cccc(F)c2)c1=O	19.3	120.0	0.0	-12.8	111.0	-76.1	nt	nt	nt
CC(C(=O)NCCS(=O)(=O)c1ccc(Cl)cc1)S(=O)(=O)c1ccccc1 (stereo not given)	8.7	152.0*	8.0	-9.7	139.0	0.5	106.0	4.0	102.0
O=C(OCC(=O)c1c[nH]c2ccccc12)c1cccc(S(=O)(=O)N2CCCCCC2)c1	0.9	130.0*	3.0	-2.6	128.0	2.6	114.0	5.0	107.0
CCn1c(=O)c2cc(C(=O)NCCCOC)sc2c2ccccc21	21.6	102.0	2.0	5.9	107.0	-212.0	nt	nt	nt
CC1(C)CC(=O)C(C=NCCN2CCN(C(=S)Nc3ccccc3)CC2)=C(O)C1	-3.9	3.0*[inhibitor]	-14.0	5.9	3.0*[inhibitor]	3.6	102.0	5.0	103.0
CCOC(=O)c1ccc(NC(=S)NN2CCOCC2)cc1	-2.2	106.0	0.0	0.7	102.0	1.0	nt	nt	nt
Cc1nc(N2CCN(C(=O)c3ccco3)CC2)c2c3c(sc2n1)CC(C)CC3 (stereo not given)	11.2	85.0	-4.0	11.4	85.0	-4.9	nt	nt	nt
CC(=O)c1cccc(CN2CCC(C(=O)Nc3ccc(-c4cccc(C)c4)cc3)CC2)c1	17.3	107.0	19.0	28.9	176.0*	3.5	153.0	50.0	105.0
COc1ccc(CN2CCN(C)CC2)cc1OCc1ccccc1	8.8	69.0*[inhibitor]	-9.0	-10.9	82.0	4.6	108.0	7.0	108.0
C#CCOCCOCCOCCNc1nc(N2CCOCC2)nc(N2CCN(C(=O)[C@H](CCCCN)n3cc([C@@H](N)C(C)CC)nn3)CC2)n1 (stereo not given in full)	23.0	99.0	5.0	2.0	112.0	3.6	nt	nt	nt
CCN(CC)CCNC(=S)NC(=O)c1cn(-c2ccccc2)nc1-c1ccc(OC)cc1	20.7	107.0	28.0	18.0	148.0*	-0.2	138.0	21.0	109.0
COc1ccc(NC(=O)CSc2nnc(Cn3cnc([N+](=O)[O-])n3)n2C)cc1	5.0	41.0*[inhibitor]	1.0	-10.9	77.0	4.3	100.0	-3.0	101.0
CCCC(=Nc1ccccc1)C1=C(O)C(C(=O)OC)C(C)(C)CC1=O (stereo not given)	-3.2	100.0	3.0	-3.4	103.0	1.6	nt	nt	nt
CC(=NNC(=O)c1ccc(NS(=O)(=O)c2ccc(Br)cc2)cc1)c1cccnc1	11.0	nt	nt	-4.8	nt	4.1	nt	nt	nt
CCN(CC)CCCN(C(=O)c1cccc(C)c1)c1nc(-c2ccc(OC)cc2)cs1	22.3	106.0	14.0	17.3	143.0*	3.0	151.0	22.0	106.0
COc1ccc(-c2noc(C3CCCN(C(=O)c4ccc(C)cc4)C3)n2)cc1 (stereo not given)	21.7	115.0	3.0	1.8	112.0	0.9	nt	nt	nt
CN1CCCC(CC2Oc3ccccc3Sc3ccccc32)C1 (stereo not given)	18.6	120.0	0.0	9.2	120.0	3.9	nt	nt	nt
CSc1ccc(/C=N/Nc2nc(C)cc(C)n2)cc1	-29.2	107.0	2.0	22.2	99.0	nt	nt	nt	nt
CNCc1ccccc1Sc1cccc2ccccc12	15.8	154.0*	2.0	-0.9	122.0	0.6	125.0	12.0	104.0
SMILES	UBC13 polyUb	MEKK3 PB1 HTS	MEKK2 mut-MEK5	Apaf-1 inh	MEKK2wt PB1 HTS	UCH37 DUB inh	MEKK2wt confirm	MEKK2mut confirm	MEKK3 confirm
COC(=O)c1sccc1NC(=O)c1ccc(C)o1	2.9	0.0*[inhibitor]	-21.0	20.4	-1.0*[inhibitor]	5.0	92.0	-2.0	99.0
COc1cc2nc(N3CCN(C(=O)C4COc5ccccc5O4)CC3)nc(N)c2cc1OC (stereo not given)	27.3	116.0	15.0	4.3	150.0*!	-30.8	146.0	27.0	111.0
CC(C)OC(=O)C(NC(=O)c1ccccc1)=C1CCCCC1	2.6	122.0*	6.0	-2.1	113.0	1.9	96.0	0.0	102.0
COc1ccc(OCC(=O)Nc2cc3oc4ccccc4c3cc2OC)cc1	11.5	108.0	3.0	-9.6	108.0	-22.2	nt	nt	nt
CCOc1cc(NC(=S)NCC2CCCO2)c(OCC)cc1NC(=O)c1ccccc1C (stereo not given)	2.2	103.0	-3.0	3.4	98.0	4.0	nt	nt	nt
O=C(NS(=O)(=O)Oc1ccc(Cl)cc1)OC[C@@H]1CCCN2CCCC[C@H]12	-3.3	149.0*	1.0	8.9	113.0	0.2	102.0	2.0	100.0
Cc1ccc(CNC(=O)COC(=O)CSc2ccc(Br)cc2C)cc1	5.1	130.0*	0.0	10.4	107.0	1.7	103.0	-1.0	105.0
Cc1c(N2C(=O)c3ccc(Br)cc3C2=O)c(=O)n(-c2ccccc2)n1C	-16.2	2.0*[inhibitor]	-16.0	0.6	3.0*[inhibitor]	0.5	97.0	5.0	100.0
CN1N=C(C(=O)N2CCN(c3ccc([N+](=O)[O-])cc3)CC2)CCC1=O	-0.4	98.0	-1.0	-0.7	102.0	12.8	nt	nt	nt
COc1cccc(C(=O)NC(=S)Nc2ccc(N(C)C)cc2)c1	9.5	141.0*	2.0	7.8	106.0	5.5	116.0	9.0	104.0
CC[n+]1ccccc1/C=C1\Sc2ccc(C)cc2N1C	-44.2	101.0	-1.0	11.0	107.0	12.0	nt	nt	nt
